≈ marks a conversion by molar mass, not a printed value. Calls of active or inactive are those of the source. The calls are words filed in the database; no cut-off is given here.
Assays:
CHO-K1 = assay: Selectivity index, ratio of IC50 for CHOK1 cells to IC50 for human NPC-TW01 cells; format: functional
In short: (§1)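 Selectivity index taken as the ratio between IC50 in the normal line (HUV-EC-C or CHO-K1) and IC50 in NPC-TW01. Each IC50 came from a 72 h MTT assay, with final concentrations of 0.5 nM to […].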

HUVEC [1] = assay: Selectivity index, ratio of IC50 for HUVEC cells to IC50 for human NPC-TW01 cells; format: functional; in short: as §1
MKN-45 = assay: Cytotoxicity against human MKN45 cells after 72 hrs by MTT assay; format: functional, cell-based; settings: MKN-45, 72 h
[2] = Cytotoxicity against human Hep3B cells after 72 hrs by MTT assay; format: functional, cell-based, Hep 3B2
[3] = Solubility in PBS buffer; format: physicochemical
[4] = Cytotoxicity against human MES-SA cells after 72 hrs by MTT assay; format: functional, cell-based
In short: (§2)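 2 × 10⁴ cells/well seeded 12 h before dosing; serial dilutions added at final 0.5 nM to […] for 72 h. Medium then replaced, MTT (5 mg/mL stock, 10 µL) added for 4 h at 37 °C, formazan dissolved in DMSO, absorbance read at 570 nm. Viability plotted against untreated control; IC50 = 50% growth inhibition. Means of at least three independent experiments.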

[5] = Cytotoxicity against CHOK1 cells after 72 hrs by MTT assay; format: cell-based; settings: Cricetulus griseus, CHO-K1, 72 h
A498 = assay: Cytotoxicity against human A498 cells after 72 hrs by MTT assay; format: functional, cell-based; settings: A498, 72 h
[6] = Cytotoxicity against human NPC-TW01 cells after 72 hrs by MTT assay; format: functional, cell-based; settings: NPC-TW01, 72 h
In short: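 2 × 10⁴ cells/well seeded 12 h before dosing; serial dilutions added at final 0.5 nM to […] for 72 h. Medium then replaced, MTT (5 mg/mL stock, 10 µL) added for 4 h at 37 °C, formazan dissolved in DMSO, absorbance read at 570 nm. Means of at least three independent experiments.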

NCI-H838 = assay: Cytotoxicity against human NCI-H838 cells after 72 hrs by MTT assay; format: functional, cell-based; settings: NCI-H838, 72 h; in short: as §2
HCT-116 = assay: Cytotoxicity against human HCT116 cells after 72 hrs by MTT assay; format: functional, cell-based; settings: HCT-116, 72 h; in short: as §2
HUVEC [7] = assay: Cytotoxicity against HUVEC cells after 72 hrs by MTT assay; format: cell-based; settings: Homo sapiens
NPC-TW01 [8] = assay: Induction of morphological changes in human NPC-TW01 cells assessed as microtubule aggregation around nuclei at 1 uM by confocal microscopy; format: functional, cell-based
In short: (§3)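 NPC-TW01 cells grown on coverslips and exposed to compound at 1 µM for 24 h, washed in PBS, then fixed in 4% paraformaldehyde. For tubulin, cells were permeabilized (0.1% Triton X-100), blocked (0.1% BSA), and incubated 45 min at room temperature with anti-β-tubulin (1:200), followed by PE-goat anti-mouse IgG (1:100). For chromosomes, cells were stained with Hoechst 33258. Imaged by laser-scanning confocal microscopy.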

NPC-TW01 [9] = assay: Induction of apoptosis in human NPC-TW01 cells assessed as chromosomal condensation by fluorescence microscopy; format: functional, cell-based; in short: as §3

SMILES	Selectivity Index (CHO-K1)	Selectivity Index (HUVEC [1])	IC50 (MKN-45) [nM]	IC50 [2] [nM]	solubility [3] [µg/mL]	IC50 [4] [nM]	IC50 [5] [nM]	IC50 (A498) [nM]	IC50 [6] [nM]	IC50 (NCI-H838) [nM]	IC50 (HCT-116) [nM]	IC50 (HUVEC [7]) [nM]	Activity (NPC-TW01 [8])	Activity (NPC-TW01 [9])
CO[C@@H]1O[C@H](CO)[C@@H](O)[C@H](O)[C@H]1OCCCC(=O)O[C@@H](C(=O)O[C@H]1C[C@@]2(O)[C@@H](OC(=O)c3ccccc3)[C@@H]3[C@]4(OC(C)=O)CO[C@@H]4C[C@H](O)[C@@]3(C)C(=O)[C@H](OC(C)=O)C(=C1C)C2(C)C)[C@@H](NC(=O)c1ccccc1)c1ccccc1	> 780	> 780	> 100000	> 100000	80 (≈ 71.7 µM)	174	> 100000	> 100000	78	374	480	> 100000	–	–
CO[C@@H]1O[C@H](C(=O)O)[C@@H](O)[C@H](O)[C@H]1OCCCC(=O)O[C@@H](C(=O)O[C@H]1C[C@@]2(O)[C@@H](OC(=O)c3ccccc3)[C@@H]3[C@]4(OC(C)=O)CO[C@@H]4C[C@H](O)[C@@]3(C)C(=O)[C@H](OC(C)=O)C(=C1C)C2(C)C)[C@@H](NC(=O)c1ccccc1)c1ccccc1	2790	1520	> 100000	> 100000	137 (≈ 121 µM)	201	24000	> 100000	67	181	469	44000	–	–
CO[C@@H]1O[C@H](CO)[C@@H](O)[C@H](O)[C@H]1OC(=O)CCC(=O)O[C@@H](C(=O)O[C@H]1C[C@@]2(O)[C@@H](OC(=O)c3ccccc3)[C@@H]3[C@]4(OC(C)=O)CO[C@@H]4C[C@H](O)[C@@]3(C)C(=O)[C@H](OC(C)=O)C(=C1C)C2(C)C)[C@@H](NC(=O)c1ccccc1)c1ccccc1	> 250	> 250	> 100000	100000	53 (≈ 46.9 µM)	82	> 100000	> 100000	25	82	100	> 100000	Active	Active
CO[C@@H]1O[C@H](C(=O)O)[C@@H](O)[C@H](O)[C@H]1OC(=O)CCC(=O)O[C@@H](C(=O)O[C@H]1C[C@@]2(O)[C@@H](OC(=O)c3ccccc3)[C@@H]3[C@]4(OC(C)=O)CO[C@@H]4C[C@H](O)[C@@]3(C)C(=O)[C@H](OC(C)=O)C(=C1C)C2(C)C)[C@@H](NC(=O)c1ccccc1)c1ccccc1	> 670	> 670	> 100000	> 100000	104 (≈ 90.9 µM)	95	> 100000	> 100000	67	267	452	> 100000	–	–
CC(=O)O[C@H]1C(=O)[C@@]2(C)[C@H]([C@H](OC(=O)c3ccccc3)[C@]3(O)C[C@H](OC(=O)[C@H](O)[C@@H](NC(=O)c4ccccc4)c4ccccc4)C(C)=C1C3(C)C)[C@]1(OC(C)=O)CO[C@@H]1C[C@@H]2O [PACLITAXEL]	–	–	89100	7260	< 0.4	8	16000	8810	–	26	61	5140	–	–

— ChEMBL document CHEMBL1140842 (J Med Chem, 2008)
